Series [1] concerns ABCG2-expressing MDA-MD-231/R cells. The experiment in a line: Re-sensitization of MDA-MB-231/R cells to mitoxantrone. The class given is cell-based, human.
Series [2] concerns the target T1, ABCG2 (Homo sapiens, UniProt Q9UNQ0).
T1 sequence (Q9UNQ0 1-655): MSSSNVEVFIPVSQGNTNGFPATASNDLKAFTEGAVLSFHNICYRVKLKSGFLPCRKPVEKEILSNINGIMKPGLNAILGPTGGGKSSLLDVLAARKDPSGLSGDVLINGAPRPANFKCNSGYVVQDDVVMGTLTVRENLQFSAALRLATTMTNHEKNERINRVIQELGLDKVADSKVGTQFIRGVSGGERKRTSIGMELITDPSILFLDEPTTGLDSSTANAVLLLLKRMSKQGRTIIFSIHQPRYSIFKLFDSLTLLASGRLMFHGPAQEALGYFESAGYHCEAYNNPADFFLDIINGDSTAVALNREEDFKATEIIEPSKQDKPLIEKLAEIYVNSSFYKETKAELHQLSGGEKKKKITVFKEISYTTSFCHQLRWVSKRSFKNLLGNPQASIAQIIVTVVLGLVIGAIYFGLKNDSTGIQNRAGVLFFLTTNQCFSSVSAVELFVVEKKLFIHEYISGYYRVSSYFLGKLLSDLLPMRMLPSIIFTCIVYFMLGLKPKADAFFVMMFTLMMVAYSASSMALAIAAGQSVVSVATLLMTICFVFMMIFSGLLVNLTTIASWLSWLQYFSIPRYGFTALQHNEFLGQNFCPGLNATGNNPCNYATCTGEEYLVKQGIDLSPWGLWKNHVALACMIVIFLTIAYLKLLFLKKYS
As to conditions: read-out: EC50 PhA; increasing PhA content in ABCG2 over-expressing MDA-MB-231/R cells; cited from earlier work.

The next series concerns MDA-MB-231/V cells. Nature of the series: Growth inhibition by mitoxantrone in parental MDA-MB-231/V cells. To be noted: Homo sapiens, MDA-MB-231, 72 h, read-out: IC50 value of MX in MDA-MB-231/V cells. The series is classed as cell-based.
For series [3], the system named is ABCG2 expression in MDA-MB-231/R cells. The experiment in a line: Western blot analysis of ABCG2 protein levels in MDA-MB-231/R cells. The class given is cell-based, human. To be noted: 72 h; A-2 0.5 μM or 1 μM; MX 0.1 μM.
Series [4] has as its target T1, ABCG2. Nature of the series: ABCG2 ATPase assay. The series is classed as biochemical.
For another series, the system named is MDA-MB-231/V. The experiment in a line: Cell cytotoxicity by MTT assay on MDA-MB-231/V cells. The class given is cell-based, human. As to conditions: % of control cells (1% DMSO). The method in brief: (§1)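 Cells grown in RPMI 1640 with 10% FBS and 1.0 mg/ml geneticin at 37°C, 5% CO2, and used within 10 passages. 10^4 cells/well were seeded for 24 h, then exposed for 72 h to test compound (5 or 10 μM; 1% v/v DMSO final). After a PBS wash, MTT was added (3 h, 37°C), formazan dissolved in DMSO, and A590 read. Viability is % of 1% DMSO controls, mean (SD) of three independent determinations.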

In series [5] the target is T1, ABCG2. The experiment in a line: Photoaffinity labeling of ABCG2 with [125I]-IAAP in MCF-7 FLV1000 membranes. The class given is binding. As to conditions: test compound 5 μM.
A further series concerns MDA-MB-231/R. Nature of the series: Cell cytotoxicity by MTT assay on MDA-MB-231/R cells. The series is classed as cell-based, human. As to conditions: % of control cells (1% DMSO). The gist of the method: as §1

Read-outs that look alike come from different tables or passages of the source. Marks after values point to notes of the source that are not given here.

For `COc1ccc2c3c([nH]c2c1)[C@H](C=C(C)C)N1C(=O)[C@@H]2CCCN2C(=O)[C@@H]1C3` [FTC, fumitremorgin C], the Resistance index in series [1] (MX + test compound 0.05 μM, IC50 of MX R cells + test compound / IC50 of MX V cells) is reported as 7.4. Further, the EC50 on ABCG2 [2] was 1300 nM.

As to `O=C1c2c(O)ccc(O)c2C(=O)c2c(NCCNCCO)ccc(NCCNCCO)c21` [Mitoxantrone], the IC50 in series [1] (Homo sapiens, MDA-MB-231, 72 h, read-out: IC50 of mitoxantrone) was found to be 920 nM; in the series with MDA-MB-231/V cells, 70 nM. Moreover, the “Effect on ABCG2 protein levels in R cells” value in series [3] was “no effect”.

With `O=C1/C(=C/c2ccccc2)Oc2ccccc21` [UA-1], at ABCG2 [4], the “ATPase activity (fold stimulation)” value was 2.8 fold and the response was half-maximal at 190 nM (EC50). Moreover, the “% Viability MDA-MB-231/V 5 μM” value with MDA-MB-231/V (5 μM) is 98 (9) ^d %. Also, the “% Viability MDA-MB-231/V 10 μM” value with MDA-MB-231/V (10 μM) is recorded as 103 (7) ^c %. For the same molecule, the “Effect on photolabelling of ABCG2 by [125I]-IAAP (in words)” value at ABCG2 [5] is given as “minimal changes”. In addition, the “% Viability MDA-MB-231/R 5 μM” value in the series on MDA-MB-231/R (5 μM) is reported as 68 (10) ^d %. In addition, the “% Viability MDA-MB-231/R 10 μM” value in the series with MDA-MB-231/R (10 μM) is recorded as 60 (8) ^c %.

The values above are taken from PMC3733550 (Biochemical pharmacology, 2011).
